Measurements of several laboratories.
Each line is one published result; the experiments were not run side by side.
Target: Interleukin-1 receptor-associated kinase 1 (IRAK1, Homo sapiens, UniProt P51617)

Compound	test	setting	quantity	value
CCCCC(=O)Nc1ccc(-c2ccc3ncn(CCC)c(=O)c3c2)cn1	binding, competition with immobilised ligand	0.5 µM	remaining binding	75%
C#Cc1cc(-c2cc(Nc3nc(N[C@@H](C)c4ccc(F)cn4)ncc3Cl)n[nH]2)ccc1C=O	enzyme activity, inhibitor	0.2 µM	inhibition	10.8%
C=CC(=O)N1CCC([C@@H]2CCNc3c(C(N)=O)c(-c4ccc(Oc5ccccc5)cc4)nn32)CC1	enzyme activity, inhibitor	1 µM	inhibition	0%
Cc1cc(O)c(-c2ccc([C@@H](C)CN(C)C)cc2)c2c1[nH]c(=O)c1sccc12	enzyme activity, inhibitor	0.1 µM	inhibition	-2.56%
COc1ccc2oc(-c3ccc4nc(N)oc4c3)c/c(=N\c3ccccc3NC(=O)CCN)c2c1	binding	1 µM	remaining binding	102%
Cc1ccc(NC(=O)c2ccnc(C(F)(F)F)c2)cc1-c1cc(OCCO)nc(N2CCOCC2)c1	binding	1 µM	remaining binding	100%
CO[C@@H]1[C@H](N(C)C(=O)c2ccccc2)C[C@H]2O[C@]1(C)n1c3ccccc3c3c4c(c5c6ccccc6n2c5c31)C(=O)NC4	enzyme activity, inhibitor	1 µM	inhibition	19%
C[C@H]1CC[C@H](n2c3cnccc3c3cnc(Nc4ccc5c(n4)CCN(C(=O)CO)C5)nc32)CC1	cell-free assay	1 µM	remaining signal	23%
C1=C/COCc2cc(ccc2OCCN2CCCC2)Nc2nccc(n2)-c2cccc(c2)COC/1	binding	0.1 µM	remaining binding	0%
